According to ChEMBL document CHEMBL1158099, “A chemical study of cyclic depsipeptides produced by a sponge-derived fungus” (J Nat Prod, 2006):
In brackets after ≈: the same amount, converted by molar mass. Starred links: 1 amine or outer side, 2 acyl side, 3 side chain; linkers in the order of their positions; H or OH if unused. Non-standard residues stand in square brackets, D forms with d. Residues, ends and D or L forms follow the SMILES beside them. X1 = CC(C)(O)[C@H](O[*:1])C(=O)[*:2]; dNMeF = CN[C@H](Cc1ccccc1)C(=O)O; Hica(2S) = CC(C)C[C@H](O)C(=O)O; Hiv = CC(C)[C@H](O)C(=O)O; NMeA = CN[C@@H](C)C(=O)O

How the values were obtained:
Enterococcus durans = assay: Antibacterial activity against Enterococcus durans; assay type: functional
[1] = system: Staphylococcus epidermidis; assay: Antibacterial activity against Staphylococcus epidermidis; assay type: functional
[2] = Cytotoxicity against human H116 cells by disk diffusion soft agar colony formation assay; assay type: functional
Outline: (§1)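 Cell-based soft agar disk diffusion assay, applied to extracts, partition fractions and pure compounds. Read-out is the inhibition zone in zone units. The panel covers solid tumour cells (Colon 38, Colon H116, Lung H125), leukaemia cells (L1210, CEM) and normal CFU-GM. A sample counts as solid-tumour selective when the solid tumour zone exceeds the leukaemia or normal cell zone by more than 250 units.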

MC-38 = assay: Cytotoxicity against mouse C38 cells by disk diffusion soft agar colony formation assay; assay type: functional; outline: as §1
[3] = Cytotoxicity against human H125 cells by disk diffusion soft agar colony formation assay; assay type: functional; outline: as §1
[4] = Cytotoxicity against human CFU-GM cells by disk diffusion soft agar colony formation assay; assay type: cell-based; outline: as §1
[5] = Cytotoxicity against mouse CFU-GM cells by disk diffusion soft agar colony formation assay; assay type: cell-based; outline: as §1
L1210 = assay: Cytotoxicity against mouse L1210 cells by disk diffusion soft agar colony formation assay; assay type: functional; outline: as §1
CCRF-CEM = assay: Cytotoxicity against human CEM cells by disk diffusion soft agar colony formation assay; assay type: cell-based; outline: as §1

| Structure (SMILES) | MIC (Enterococcus durans) [µg/mL] | MIC [1] [µg/mL] | Activity [2] [Zone units] | Activity (MC-38) [Zone units] | Activity [3] [Zone units] | Activity [4] | Activity [5] | Activity (L1210) [Zone units] | Activity (CCRF-CEM) [Zone units] |
| --- | --- | --- | --- | --- | --- | --- | --- | --- | --- |
| CC(C)C[C@@H]1OC(=O)[C@H](C)NC(=O)[C@H](C(C)C)OC(=O)[C@H](C)N(C)C(=O)[C@@H](C)NC(=O)[C@@H](Cc2ccccc2)N(C)C1=O [GUANGOMIDE B] (cyclo(A[Hica(2S)][dNMeF][dA][NMeA][Hiv])) | 100 (≈ 166 µM) | 100 (≈ 166 µM) | – | – | – | – | – | – | – |
| CC(C)C[C@@H]1OC(=O)[C@H](C)NC(=O)[C@H](C(C)(C)O)OC(=O)[C@H](C)N(C)C(=O)[C@@H](C)NC(=O)[C@@H](Cc2ccccc2)N(C)C1=O [GUANGOMIDE A] (cyclo(A[Hica(2S)][dNMeF][dA][NMeA][X1])) | 100 (≈ 162 µM) | 100 (≈ 162 µM) | 50 | 0 | 0 | Not Active | Not Active | 0 | – |
| C[C@H]1CCC/C=C/[C@@H]2C[C@H](O)C[C@H]2[C@H](O)/C=C/C(=O)O1 [BREFELDIN A] | – | – | 900 | 150 | 600 | 1000 Zone units | Not Active | 0 | 0 |
